Active and inactive are the calls of the source. The calls are words filed in the database; no cut-off is given here.
Experiments:
[1] = target: Indoleamine 2,3-dioxygenase 1 (Homo sapiens, UniProt P14902); assay: Inhibition of IDO1 in IFN-gamma stimulated human HeLa cells assessed as reduction in kynurenine production using L-tryptophan as substrate incubated for 24 hrs; format: cell-based
[2] = Cytotoxicity against human HeLa cells assessed as survival rate at 30 uM incubated for 24 hrs by MTT assay relative to control; format: cell-based; conditions: read-out: Activity
[3] = target: Indoleamine 2,3-dioxygenase 1 (Mus musculus) (UniProt P28776); assay: Reversal of IDO1-mediated immunosuppression in mouse CT26 co-cultured with T-cells assessed as increase in T cell proliferation measured after 48 hrs by MTT assay
Method in brief: (§1)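 CT26 cells (1 × 10^5/well) exposed to compound ([…]) in medium with […] for 48 h. BALB/c splenic T cells resuspended in a 1:1 mix of this supernatant and RPMI/10% FBS with […] for 48 h. IFN-γ measured by ELISA; proliferation by MTT (1 mg/mL, 4 h, 37 °C, DMSO, 570 nm). Three replicate wells, mean ± SEM.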

[4] = target: Indoleamine 2,3-dioxygenase 1 (Mus musculus) (UniProt P28776); assay: Reversal of IDO1-mediated immunosuppression in mouse CT26 co-cultured with T-cells assessed as ConA- stimulated differentiation of Treg cells at 0.3 uM measured after 48 hrs by FOXP3-APC based flow cytometry analysis (reference value: 11.4 %)
HeLa = assay: Effect on IDO1 expression in IFN-gamma-stimulated human HeLa cells at 3 times IDO1 IC50 for 24 hrs by western blot analysis; format: functional, cell-based
Method in brief: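 HeLa cells (2 × 10^5/well) exposed to human IFN-γ 100 ng/mL with or without compound for 24 h. Lysis in 50 mM Tris-HCl pH 8.0 with detergents and protease inhibitors, then 10% SDS-PAGE and PVDF transfer. Membrane blocked with 5% milk and probed with anti-IDO antibody and HRP secondary; band intensity quantified.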

[5] = target: Tryptophan 2,3-dioxygenase (Homo sapiens) (UniProt P48775); assay: Inhibition of IFN-gamma-induced human TDO2 transfected in HeLa cells at 10 times IDO1 IC50 concentration using L-tryptophan as substrate incubated for 24 hrs relative to control; format: cell-based
Method in brief: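 HeLa cells transfected for 24 h with a human TDO2 plasmid, then reseeded at 5 × 10^3/well. After 6 h, IFN-γ and compounds added in medium with […] for 24 h. Supernatant treated with 6.1 N TCA at 50 °C for 30 min and centrifuged; kynurenine read with p-dimethylaminobenzaldehyde at 480 nm.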

[6] = target: Indoleamine 2,3-dioxygenase 1 (Mus musculus) (UniProt P28776); assay: Reversal of IDO1-mediated immunosuppression in mouse CT26 co-cultured with T-cells assessed as increase in IFN-gamma production measured after 48 hrs by ELISA; method in brief: as §1
CT26 [7] = assay: Antitumor activity against mouse CT26 cells xenografted in BALB/c mouse assessed as decrease in tumour growth at 50 mg/kg, po via gavage for 17 days by vernier caliper method; format: functional, organism-based
Mus musculus [8] = assay: Induction of apoptosis in BALB/c mouse xenografted with CT26 cells assessed as cell shrinkage at 50 mg/kg via oral gavage for 17 days by H&E staining based analysis; format: functional, organism-based
Method in brief: (§2)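 Tumor tissue from the 17-day CT26/BALB/c gavage study stained with hematoxylin and eosin. Nuclei, cytoplasm and cell morphology assessed by microscopy.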

Mus musculus [9] = assay: Induction of apoptosis in BALB/c mouse xenografted with CT26 cells assessed as nuclear chromatin condensation at 50 mg/kg via oral gavage for 17 days by H&E staining based analysis; format: functional, organism-based; method in brief: as §2
Mus musculus [10] = assay: Induction of apoptosis in BALB/c mouse xenografted with CT26 cells assessed as nuclear chromatin margination at 50 mg/kg via oral gavage for 17 days by H&E staining based analysis; format: functional, organism-based; method in brief: as §2
[11] = target: Indoleamine 2,3-dioxygenase 1 (Mus musculus) (UniProt P28776); assay: Reversal of IDO1-mediated immunosuppression in mouse CT26 co-cultured with T-cells assessed as increase in IFN-gamma production measured after 48 hrs by ELISA relative to control; method in brief: as §1
CT26 [12] = assay: Antitumor activity against mouse CT26 cells xenografted in BALB/c mouse assessed as decrease in tumour weight at 50 mg/kg, po via gavage for 17 days by vernier caliper method relative to control; format: functional; conditions: 408 h
[13] = Toxicity in BALB/c mouse xenografted with mouse CT26 cells assessed as effect on body weight at 50 mg/kg, po via gavage for 17 days and measured at day 17; format: organism-based; conditions: in vivo, 408 h
CT26 [14] = assay: Antitumor activity against mouse CT26 cells xenografted in immunodeficient BALB/c nude mouse assessed as reduction in tumour growth at 50 mg/kg, po via gavage for 10 days by vernier caliper method; format: functional, organism-based
Method in brief: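 BALB/c nude mice carrying subcutaneous CT26 tumors (1 × 10^6 cells, armpit). Randomized 3 days post-implant into vehicle or treatment groups (n = 6). Oral gavage given on days 1–10; 5-Fu served as reference. Tumor volume and body weight recorded, and tumors weighed after sacrifice.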

Mus musculus [15] = assay: Induction of apoptosis in BALB/c mouse xenografted with CT26 cells assessed as decrease in PCNA expression at 50 mg/kg via oral gavage for 17 days by immunohistochemistry analysis; format: functional, organism-based
Method in brief: (§3)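 Paraffin sections of CT26 tumors from the 17-day BALB/c study. Sections deparaffinized, rehydrated and treated with 2% H2O2. Blocked with 3% goat serum, then incubated 2 h at room temperature with the specific primary antibody. Detection with streptavidin-HRP for 40 min and DAB, hematoxylin counterstain, microscopic imaging.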

Mus musculus [16] = assay: Induction of apoptosis in BALB/c mouse xenografted with CT26 cells at 50 mg/kg via oral gavage for 17 days by TUNEL assay; format: functional, organism-based
Method in brief: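 TUNEL staining of tumor sections from the 17-day CT26/BALB/c study. Apoptotic nuclei scored by fluorescence microscopy under a FITC filter (green).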

Mus musculus [17] = assay: Increase in infiltrating CD8-positive T cells in BALB/c mouse xenografted with CT26 cells at 50 mg/kg via oral gavage for 17 day by immunohistochemical analysis; format: functional, organism-based; method in brief: as §3
Mus musculus [18] = assay: Increase in IFN-gamma expression in BALB/c mouse xenografted with CT26 cells at 50 mg/kg via oral gavage for 17 day by immunohistochemical analysis; format: functional, organism-based; method in brief: as §3
Mus musculus [19] = assay: Decrease in FOXP3-postive T cells in BALB/c mouse xenografted with CT26 cells at 50 mg/kg via oral gavage for 17 day by immunohistochemical analysis; format: functional, organism-based; method in brief: as §3
Mus musculus [20] = assay: Increase in Granzyme B expression in BALB/c mouse xenografted with CT26 cells at 50 mg/kg via oral gavage for 17 day by immunohistochemical analysis; format: functional, organism-based; method in brief: as §3

Tryptophan 2,3-dioxygenase (Homo sapiens), sequence (P48775 whole entry, looked up): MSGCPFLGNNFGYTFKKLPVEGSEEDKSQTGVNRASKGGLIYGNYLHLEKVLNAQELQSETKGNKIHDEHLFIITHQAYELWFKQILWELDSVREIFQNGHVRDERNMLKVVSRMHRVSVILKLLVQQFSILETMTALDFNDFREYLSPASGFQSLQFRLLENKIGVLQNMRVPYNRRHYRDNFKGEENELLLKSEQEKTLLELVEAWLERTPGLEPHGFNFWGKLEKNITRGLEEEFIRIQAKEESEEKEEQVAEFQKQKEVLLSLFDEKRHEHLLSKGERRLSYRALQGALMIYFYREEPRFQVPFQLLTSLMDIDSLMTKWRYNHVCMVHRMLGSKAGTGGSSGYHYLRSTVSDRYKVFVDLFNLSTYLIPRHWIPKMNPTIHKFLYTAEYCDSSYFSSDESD
Indoleamine 2,3-dioxygenase 1 (Mus musculus), sequence (P28776 whole entry, looked up): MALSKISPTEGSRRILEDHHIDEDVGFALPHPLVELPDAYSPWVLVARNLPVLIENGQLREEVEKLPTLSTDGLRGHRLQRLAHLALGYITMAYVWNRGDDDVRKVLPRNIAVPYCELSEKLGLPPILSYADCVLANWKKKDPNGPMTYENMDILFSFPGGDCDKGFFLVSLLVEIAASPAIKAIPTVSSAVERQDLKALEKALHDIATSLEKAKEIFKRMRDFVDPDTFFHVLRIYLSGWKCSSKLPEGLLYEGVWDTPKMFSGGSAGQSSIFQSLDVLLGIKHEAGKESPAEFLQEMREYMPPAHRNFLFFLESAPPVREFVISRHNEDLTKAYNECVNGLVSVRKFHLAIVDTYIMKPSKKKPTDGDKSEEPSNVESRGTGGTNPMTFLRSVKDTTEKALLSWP
Indoleamine 2,3-dioxygenase 1, sequence (P14902 whole entry): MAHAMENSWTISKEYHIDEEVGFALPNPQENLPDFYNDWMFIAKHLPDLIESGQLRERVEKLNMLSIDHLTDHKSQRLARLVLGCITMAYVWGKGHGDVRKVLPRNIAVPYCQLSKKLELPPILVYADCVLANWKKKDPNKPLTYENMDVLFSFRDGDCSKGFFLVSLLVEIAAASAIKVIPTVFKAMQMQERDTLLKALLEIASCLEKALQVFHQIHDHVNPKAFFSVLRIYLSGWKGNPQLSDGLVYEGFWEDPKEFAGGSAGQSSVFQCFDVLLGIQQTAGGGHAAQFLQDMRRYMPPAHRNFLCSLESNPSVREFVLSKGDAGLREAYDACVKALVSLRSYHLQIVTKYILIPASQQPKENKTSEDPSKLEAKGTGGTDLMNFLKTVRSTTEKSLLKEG

## CCC(Nc1ccc(Cl)cc1C)C(=O)N/N=C/c1c(O)ccc2ccccc12 (stereo not given)
[1]
  IC50: 2.1 µM
[2]
  viability at 24 h, 30 µM: 105%
[3]
  Activity: Active
[4]
  Activity: 6.7%
HeLa
  Activity: inactive

## O=C(CSc1ccc(Cl)cc1)N/N=C/c1c(O)ccc2ccccc12
[1]
  IC50: 6 µM
[2]
  viability at 24 h, 30 µM: 106%

## CCOc1ccc(NCc2nnc3n2N=C(c2cccs2)CS3)cc1
[1]
  IC50: > 30 µM
[2]
  viability at 24 h, 30 µM: 101%

## O=C(Cc1ccc([N+](=O)[O-])cc1)N/N=C/c1c(O)ccc2ccccc12
[1]
  IC50: 10.3 µM
[2]
  viability at 24 h, 30 µM: 106%

## COc1ccccc1C(=O)N/N=C/c1c(O)ccc2ccccc12
[1]
  IC50: 11.3 µM
[2]
  viability at 24 h, 30 µM: 100%

## COc1ccc(NC(=O)Cn2cnc3scc(-c4ccc(C)cc4)c3c2=O)cc1
[5]
  inhibition: < 20%
[1]
  IC50: 3.2 µM
[2]
  viability at 24 h, 30 µM: 107%
[3]
  Activity: Active
[6]
  Activity: Active
[4]
  Activity: 10.8%
CT26 [7]
  inhibition: Active
Mus musculus [8]
  Activity: Active
Mus musculus [9]
  Activity: Active
Mus musculus [10]
  Activity: Active
HeLa
  Activity: inactive

## O=C(N/N=C/c1c(O)ccc2ccccc12)Nc1ccccc1
[1]
  IC50: > 30 µM
[2]
  viability at 24 h, 30 µM: 102%

## Oc1ccccc1CN1CCCC(c2n[nH]cc2-c2ccc(Cl)cc2)C1 (stereo not given)
[1]
  IC50: 18.6 µM
[2]
  viability at 24 h, 30 µM: 101%

## NS(=O)(=O)NCCNc1nonc1C(=NO)Nc1ccc(F)c(Br)c1 [EPACADOSTAT]
[2]
  viability at 24 h, 30 µM: 92%

## CCC(Nc1ccc(Cl)cc1C)C(=O)N/N=C/c1ccccc1 (stereo not given)
[5]
  inhibition: < 20%
[11]
  fold change (FC): 2
[3]
  Activity: Active
[4]
  Activity: 5.9%
CT26 [7]
  inhibition: Active
CT26 [12]
  inhibition in vivo at 50 mg/kg: 36%
[13]
  Activity: Non-Toxic
CT26 [14]
  Activity: inactive
Mus musculus [8]
  Activity: Active
Mus musculus [9]
  Activity: Active
Mus musculus [10]
  Activity: Active
Mus musculus [15]
  Activity: Active
Mus musculus [16]
  Activity: Active
Mus musculus [17]
  Activity: Active
Mus musculus [18]
  Activity: Active
Mus musculus [19]
  Activity: Active
Mus musculus [20]
  Activity: Active
HeLa
  Activity: inactive

## CCNC(=O)C(=O)N/N=C/c1c(O)ccc2ccccc12
[1]
  IC50: > 30 µM
[2]
  viability at 24 h, 30 µM: 102%

## NS(=O)(=O)NCCNc1nonc1/C(=N/O)Nc1ccc(F)c(Br)c1
[5]
  inhibition: < 20%

## COc1cccc(NCc2nnc3n2N=C(c2cccc(OC)c2)CS3)c1
[1]
  IC50: > 30 µM
[2]
  viability at 24 h, 30 µM: 104%

## CCOc1ccc(/C=N/NC(=O)c2c(O)ccc3ccccc23)cc1
[1]
  IC50: 27.3 µM
[2]
  viability at 24 h, 30 µM: 112%

## Cc1sc2ncn(CC(=O)NCc3ccccc3)c(=O)c2c1-c1ccc(Br)cc1
[2]
  viability at 24 h, 30 µM: 84%

## O=C(Cn1cnc2scc(-c3ccc(F)cc3)c2c1=O)NC(=O)NCc1ccccc1
[1]
  IC50: > 30 µM
[2]
  viability at 24 h, 30 µM: 100%

## CCC(Nc1ccc(Cl)cc1C)C(=O)N/N=C/c1cccc2ccccc12 (stereo not given)
[1]
  IC50: 2.2 µM

## CN(C)c1ccc(C(=O)N/N=C/c2c(O)ccc3ccccc23)cc1
[1]
  IC50: 21.1 µM
[2]
  viability at 24 h, 30 µM: 114%

## COc1cccc(NCc2nnc3n2N=C(c2ccc(Br)cc2)CS3)c1
[1]
  IC50: 20.6 µM
[2]
  viability at 24 h, 30 µM: 101%

## Cc1ccc(OCC(=O)N/N=C/c2c(O)ccc3ccccc23)c(C)c1
[1]
  IC50: > 30 µM
[2]
  viability at 24 h, 30 µM: 80%

## Cc1ccc(NCc2nnc3n2N=C(c2ccc(Cl)cc2)CS3)cc1
[2]
  viability at 24 h, 30 µM: 100%
